Test results reported in ChEMBL document CHEMBL1128448, “Synthesis and antifungal activity of new azole derivatives containing an N-acylmorpholine ring” (1995).
Converted amounts (≈) assume the structure as drawn.

What was measured:
Pichia kudriavzevii = experiment: In vitro evaluation of minimum inhibitory concentration against Candida krusei 70; type: functional
Summary of the method: (§1)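 Stocks are 800 μg/mL in 50% ethanol. Each plate gets 10 μL of inoculum at 10^5 cfu/mL. Incubation at 25 °C, 48 h for yeasts and 120 h for dermatophytes and molds. Organisms are ATCC strains or clinical isolates.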

Mus sp. [1] = experiment: In vivo evaluation of % survival rate after peroral administration on 7th day at dose 1 mg/kg; type: functional; details: for Survival: route oral, 1 mg/kg
Mus sp. [2] = experiment: In vivo evaluation of % survival rate after peroral administration on 3rd day at dose 1 mg/kg; type: functional
[3] = test system: Meyerozyma guilliermondii; experiment: In vitro evaluation of minimum inhibitory concentration against Candida guilliermondii 26; type: functional; summary of the method: as §1
Trichophyton rubrum = experiment: In vitro evaluation of minimum inhibitory concentration against Trichophyton rubrum 90; type: functional; summary of the method: as §1
Mus sp. [4] = experiment: In vivo evaluation of % survival rate after peroral administration on 7th day at dose 2.5 mg/kg; type: functional; details: for survival at 2.5 mg/kg: Mus sp., po
Nannizzia gypsea = experiment: In vitro evaluation of minimum inhibitory concentration against Microsporum gypseum 22; type: functional; summary of the method: as §1
Candida parapsilosis = experiment: In vitro evaluation of minimum inhibitory concentration against Candida parapsilosis 61; type: functional; summary of the method: as §1
Kluyveromyces marxianus = experiment: In vitro evaluation of minimum inhibitory concentration against Candida pseudotropicalis 13; type: functional; summary of the method: as §1
Mus sp. [5] = experiment: In vivo evaluation of % survival rate after peroral administration on 3rd day at dose 2.5 mg/kg; type: functional; details: for survival at 2.5 mg/kg: Mus sp., po
Mus sp. [6] = experiment: In vivo evaluation of % survival rate after peroral administration on 9th day at dose 2.5 mg/kg; type: functional; details: for survival at 2.5 mg/kg: Mus sp., po
Candida tropicalis = experiment: In vitro evaluation of minimum inhibitory concentration against Candida tropicalis 2.11; type: functional; summary of the method: as §1
Microsporum canis = experiment: In vitro evaluation of minimum inhibitory concentration against Microsporum canis 47; type: functional; summary of the method: as §1
Candida albicans [7] = experiment: In vivo evaluation of minimum inhibitory concentration against Candida albicans 60; type: functional
Summary of the method: (§2)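 Broth macrodilution MIC following NCCLS M27-P, in RPMI-1640 buffered with 0.165 M MOPS. Fluconazole was dissolved in water and other drugs in DMSO. C. parapsilosis ATCC 22019 served as the reference strain in every run. MIC was the lowest concentration giving turbidity at or below the 80% inhibition standard.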

Trichophyton benhamiae = experiment: In vitro evaluation of minimum inhibitory concentration against Trichophyton mentagrophytes 23; type: functional, Arthroderma benhamiae; summary of the method: as §1
Mus sp. [8] = experiment: In vivo evaluation of % survival rate after peroral administration on 5th day at dose 2.5 mg/kg; type: functional; details: for survival at 2.5 mg/kg: Mus sp., po
Mus sp. [9] = experiment: In vivo evaluation of % survival rate after peroral administration on 5th day at dose 1 mg/kg; type: functional
Rhodotorula mucilaginosa = experiment: In vitro evaluation of minimum inhibitory concentration against Rhodotorula rubra 16; type: functional; summary of the method: as §1
Mus sp. [10] = experiment: In vivo evaluation of % survival rate after peroral administration on 9th day at dose 1 mg/kg; type: functional; details: for Survival: route oral, 1 mg/kg
Candida albicans [11] = experiment: In vitro evaluation of minimum inhibitory concentration against Candida albicans 76; type: functional; summary of the method: as §1
Candida albicans [12] = experiment: […] Evaluation of minimum inhibitory concentration against Candida albicans 406; type: functional; summary of the method: as §1
Aspergillus fumigatus = experiment: In vitro evaluation of minimum inhibitory concentration against Aspergillus fumigatus 33; type: functional; summary of the method: as §1
Candida albicans [13] = experiment: […] Evaluation of minimum inhibitory concentration against Candida albicans 60; type: functional; summary of the method: as §1
Nakaseomyces glabratus = experiment: In vitro evaluation of minimum inhibitory concentration against Torulopsis glabrata 78; type: functional; summary of the method: as §1
Aspergillus flavus = experiment: In vitro evaluation of minimum inhibitory concentration against Aspergillus flavus 19; type: functional; summary of the method: as §1
Aspergillus niger = experiment: In vitro evaluation of minimum inhibitory concentration against Aspergillus niger 18; type: functional; summary of the method: as §1
Candida albicans [14] = experiment: In vivo evaluation of minimum inhibitory concentration against Candida albicans 406; type: functional; details: Candida albicans; read-out: MIC; summary of the method: as §2
[15] = Pichia kudriavzevii, read-out: MIC
[16] = Meyerozyma guilliermondii, read-out: MIC
[17] = Trichophyton rubrum, read-out: MIC
[18] = Nannizzia gypsea, read-out: MIC
[19] = Lodderomyces parapsilosis, read-out: MIC
[20] = Kluyveromyces marxianus, read-out: MIC
[21] = Candida tropicalis, read-out: MIC
[22] = Aspergillus fumigatus, read-out: MIC
[23] = Microsporum canis, read-out: MIC
[24] = Candida albicans, read-out: MIC
[25] = Nakaseomyces glabratus, read-out: MIC
[26] = Aspergillus flavus, read-out: MIC
[27] = Aspergillus niger, read-out: MIC
[28] = Trichophyton benhamiae, read-out: MIC
[29] = Rhodotorula mucilaginosa, read-out: MIC

For `C[C@H]1N(C(=O)c2ccc(C(F)(F)F)cc2)CCO[C@@]1(Cn1cncn1)c1ccc(F)cc1F` (racemic), the MIC (Pichia kudriavzevii) was 80 µg/mL (≈ 172 µM), the Survival (Mus sp. [1]) was 10% and the Survival (Mus sp. [2]; route oral, 1 mg/kg) was 80%. The MIC [3] was 80 µg/mL (≈ 172 µM), the MIC (Trichophyton rubrum) was 20 µg/mL (≈ 42.9 µM) and the Survival (Mus sp. [4]; route oral, 2.5 mg/kg) was 90%. The MIC (Nannizzia gypsea) was 40 µg/mL (≈ 85.8 µM), the MIC (Candida parapsilosis) was 40 µg/mL (≈ 85.8 µM) and the MIC (Kluyveromyces marxianus) was 5 µg/mL (≈ 10.7 µM). The Survival (Mus sp. [5]; route oral, 2.5 mg/kg) was 100%, the Survival (Mus sp. [6]; route oral, 2.5 mg/kg) was 90% and the MIC (Candida tropicalis) was 80 µg/mL (≈ 172 µM). The MIC (Microsporum canis) was 40 µg/mL (≈ 85.8 µM), the MIC (Candida albicans [7]) was 1.25 µg/mL (≈ 2.68 µM) and the MIC (Trichophyton benhamiae) was 80 µg/mL (≈ 172 µM). It also gave a Survival (Mus sp. [8]; route oral, 2.5 mg/kg) of 100%, a Survival (Mus sp. [9]; route oral, 1 mg/kg) of 70% and an MIC (Rhodotorula mucilaginosa) of 40 µg/mL (≈ 85.8 µM). It also gave a Survival (Mus sp. [10]) of 0% and an MIC (Candida albicans [11]) of 80 µg/mL (≈ 172 µM).

With `C[C@@H](NC(=O)c1ccc(C(F)(F)F)cc1)[C@](O)(Cn1cncn1)c1ccc(F)cc1F` (racemic) the MIC (Pichia kudriavzevii) was over 80 µg/mL, the Survival (Mus sp. [1]) was 80% and the MIC [3] was 2.5 µg/mL (≈ 5.68 µM). The MIC (Trichophyton rubrum) was over 40 µg/mL, the survival at 2.5 mg/kg (Mus sp. [4]) was 100% and the MIC (Nannizzia gypsea) was over 80 µg/mL. It also gave an MIC (Candida parapsilosis) of 20 µg/mL (≈ 45.4 µM), an MIC (Kluyveromyces marxianus) of 40 µg/mL (≈ 90.8 µM) and a survival at 2.5 mg/kg (Mus sp. [5]) of 100%. It also gave a survival at 2.5 mg/kg (Mus sp. [6]) of 100%, an MIC (Candida tropicalis) of 80 µg/mL (≈ 182 µM) and an MIC (Candida albicans [12]) of 0.31 µg/mL (≈ 0.704 µM). The MIC (Aspergillus fumigatus) was over 80 µg/mL, the MIC (Microsporum canis) was over 80 µg/mL and the MIC (Candida albicans [13]) was 0.63 µg/mL (≈ 1.43 µM). It also gave an MIC (Nakaseomyces glabratus) of over 80 µg/mL, an MIC (Aspergillus flavus) of over 40 µg/mL and an MIC (Aspergillus niger) of over 80 µg/mL. It also gave an MIC (Trichophyton benhamiae) of over 80 µg/mL, a survival at 2.5 mg/kg (Mus sp. [8]) of 100% and an MIC (Rhodotorula mucilaginosa) of 2.5 µg/mL (≈ 5.68 µM). It also gave a Survival (Mus sp. [10]) of 60% and an MIC (Candida albicans [11]) of 80 µg/mL (≈ 182 µM).

In the case of `C[C@H]1N(C(=O)c2ccccc2)CCO[C@@]1(Cn1cncn1)c1ccccc1` (racemic), the MIC (Pichia kudriavzevii; [15]) is reported as over 80 µg/mL, the MIC [3, 16] is reported as over 80 µg/mL and the MIC (Trichophyton rubrum; [17]) is reported as over 80 µg/mL. It also gave a survival at 2.5 mg/kg (Mus sp. [4]) of 0%, an MIC (Nannizzia gypsea; [18]) of over 80 µg/mL and an MIC (Candida parapsilosis; [19]) of over 80 µg/mL. For the same compound, the MIC (Kluyveromyces marxianus; [20]) was over 80 µg/mL, the survival at 2.5 mg/kg (Mus sp. [5]) was 40% and the survival at 2.5 mg/kg (Mus sp. [6]) was 0%. The MIC (Candida tropicalis; [21]) was over 80 µg/mL, the MIC (Aspergillus fumigatus; [22]) was over 80 µg/mL and the MIC (Microsporum canis; [23]) was over 80 µg/mL. It also gave an MIC (Candida albicans [7]; [24]) of over 80 µg/mL, an MIC (Nakaseomyces glabratus; [25]) of over 80 µg/mL and an MIC (Candida albicans [14]) of over 80 µg/mL. For the same compound, the MIC (Aspergillus flavus; [26]) was over 80 µg/mL, the MIC (Aspergillus niger; [27]) was over 80 µg/mL and the MIC (Trichophyton benhamiae; [28]) was over 80 µg/mL. For the same compound, the survival at 2.5 mg/kg (Mus sp. [8]) was 0%, the MIC (Rhodotorula mucilaginosa; [29]) was over 80 µg/mL and the MIC (Candida albicans [11]; [24]) was over 80 µg/mL.

`C[C@H]1N(C(=O)c2ccc(C(F)(F)F)cc2)C[C@H](O)O[C@@]1(Cn1cncn1)c1ccc(Cl)cc1Cl` (racemic) showed an MIC (Pichia kudriavzevii; [15]) of 10 µg/mL (≈ 19.4 µM), a survival at 1 mg/kg (Mus sp. [1]; Mus sp., po) of 90% and a survival at 1 mg/kg (Mus sp. [2]; Mus sp., po) of 100%. The MIC [3, 16] was 5 µg/mL (≈ 9.7 µM), the MIC (Trichophyton rubrum; [17]) was 40 µg/mL (≈ 77.6 µM) and the survival at 2.5 mg/kg (Mus sp. [4]) was 100%. For the same compound, the MIC (Nannizzia gypsea; [18]) was 40 µg/mL (≈ 77.6 µM), the MIC (Candida parapsilosis; [19]) was 2.5 µg/mL (≈ 4.85 µM) and the MIC (Kluyveromyces marxianus; [20]) was 0.15 µg/mL (≈ 0.291 µM). The survival at 2.5 mg/kg (Mus sp. [5]) was 100%, the survival at 2.5 mg/kg (Mus sp. [6]) was 100% and the MIC (Candida tropicalis; [21]) was 20 µg/mL (≈ 38.8 µM). It also gave an MIC (Aspergillus fumigatus; [22]) of 20 µg/mL (≈ 38.8 µM), an MIC (Microsporum canis; [23]) of 40 µg/mL (≈ 77.6 µM) and an MIC (Candida albicans [7]; [24]) of 1.25 µg/mL (≈ 2.43 µM). It also gave an MIC (Nakaseomyces glabratus; [25]) of 20 µg/mL (≈ 38.8 µM), an MIC (Candida albicans [14]) of 0.63 µg/mL (≈ 1.22 µM) and an MIC (Aspergillus flavus; [26]) of 20 µg/mL (≈ 38.8 µM). It also gave an MIC (Aspergillus niger; [27]) of over 80 µg/mL, an MIC (Trichophyton benhamiae; [28]) of 40 µg/mL (≈ 77.6 µM) and a survival at 2.5 mg/kg (Mus sp. [8]) of 100%. For the same compound, the survival at 1 mg/kg (Mus sp. [9]; Mus sp., po) was 100%, the MIC (Rhodotorula mucilaginosa; [29]) was 2.5 µg/mL (≈ 4.85 µM) and the survival at 1 mg/kg (Mus sp. [10]; Mus sp., po) was 70%. It also gave an MIC (Candida albicans [11]; [24]) of 5 µg/mL (≈ 9.7 µM).

Compound `C[C@H]1N(C(=O)c2ccc(C(F)(F)F)cc2F)CC(=O)O[C@@]1(Cn1cncn1)c1ccc(F)cc1F` (racemic) has an MIC (Pichia kudriavzevii; [15]) of over 80 µg/mL, an MIC [3, 16] of over 80 µg/mL and an MIC (Trichophyton rubrum; [17]) of over 80 µg/mL. For the same compound, the survival at 2.5 mg/kg (Mus sp. [4]) was 100%, the MIC (Nannizzia gypsea; [18]) was over 80 µg/mL and the MIC (Candida parapsilosis; [19]) was 80 µg/mL (≈ 161 µM). For the same compound, the MIC (Kluyveromyces marxianus; [20]) was 80 µg/mL (≈ 161 µM), the survival at 2.5 mg/kg (Mus sp. [5]) was 100% and the survival at 2.5 mg/kg (Mus sp. [6]) was 90%. The MIC (Candida tropicalis; [21]) was 80 µg/mL (≈ 161 µM), the MIC (Aspergillus fumigatus; [22]) was over 80 µg/mL and the MIC (Microsporum canis; [23]) was over 80 µg/mL. For the same compound, the MIC (Candida albicans [7]; [24]) was 20 µg/mL (≈ 40.1 µM), the MIC (Nakaseomyces glabratus; [25]) was over 80 µg/mL and the MIC (Candida albicans [14]) was 20 µg/mL (≈ 40.1 µM). The MIC (Aspergillus flavus; [26]) was over 80 µg/mL, the MIC (Aspergillus niger; [27]) was over 80 µg/mL and the MIC (Trichophyton benhamiae; [28]) was over 80 µg/mL. The survival at 2.5 mg/kg (Mus sp. [8]) was 100%, the MIC (Rhodotorula mucilaginosa; [29]) was over 80 µg/mL and the MIC (Candida albicans [11]; [24]) was 40 µg/mL (≈ 80.3 µM).
